Bioassay records deposited in PubChem by several laboratories.
Hits are enriched below; roughly 1.8% of the tested compounds scored in any of these assays.
697 NFkB inh: inhibitors of PMA/ionomycin-induced NF-kB reporter, 697 cells, primary screen, B-cell NF-kB inhibitor project, cell-based, luminescence, uHTS; 697 B-cell NF-kB luciferase reporter, 16 h; inhibition, % at 4 µM; 0.33% of 330,000 active; in the data active means inhibition above about 35%
NR2E3 ag-1: inhibitors of NR2E3-RetCOR corepressor binding, primary screen, NR2E3 agonist project, biochemical, TR-FRET, GST-NR2E3, biotin-RetCOR. 0.12% of 320,000 active. AID 2300, 2010. inhibition of corepressor binding, % at 4.78 µM. 1536-well. Photoreceptor-specific nuclear receptor (Homo sapiens), Q9Y5X4;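 active means percent inhibition above the cutoff of mean plus 3 SD of all tested compounds, set per screening campaign, cut at about 20% in these data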;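 further: 0% = DMSO wells and 100% = biotin wells as full block of FRET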
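Test system: GST-NR2E3 and biotin-RetCOR proteins | Quantity: 1.35 nM GST-tagged NR2E3 final | Medium: Tris pH 7.5 | Also added: 7 nM biotin-RetCOR | Dosing: Compound at 4.8 µM, single dose | Timing: 5 h at 4 °C | Detection: Time-resolved FRET | Read-out basis: Percent inhibition | Benchmarks: Biotin wells as high control, 0.6% DMSO wells as low control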
NR2E3 ag-2: NR2E3 agonists in two-hybrid cells, primary screen, cell-based, luminescence, CHO-S, Gal4-NCOR/VP16-NR2E3; Photoreceptor-specific nuclear receptor (Homo sapiens), Q9Y5X4; 0.35% of 360,000 active; luciferase; inhibition of corepressor binding, % at 3.98 µM;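 active means inhibition above the mean of all tested compounds plus 3 SD, cut at about 70% in these data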;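 further: 0% = DMSO with NR2E3 transfected cells and 100% = cells lacking NR2E3 construct; higher means lower luciferase signal from less NR2E3 corepressor binding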
Gli-Sufu antag: Gli-Sufu pathway antagonists, primary screen, luciferase luminescence, Sufu-KO-LIGHT cells, uHTS; Sufu-KO-LIGHT fibroblasts, Gli luciferase reporter luminescence; inhibition, % at 5 µM; 0.74% of 340,000 active; AID 588413, 2011;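 active means inhibition above about 55%, limit read from the data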;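 further: 0% = DMSO-treated cells and 100% = wells with medium but no cells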
GalR3 antag: GalR3 antagonists in HEK293 cells, primary screen, cell-based, fluorescence readout; Galanin receptor type 3 (Homo sapiens), O60755; HEK293 GalR3-CNG cAMP membrane potential fluorescence; galR3 body fused to GalR1 C-terminus; inhibition, % at 3 µM; 0.44% of 360,000 active; AID 651719, 2012;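 active means inhibition above the screen-wide average plus 3 SD, cut at about 13% in these data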;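 further: forskolin and galanin both at EC90 stimulate the cells; cAMP rise reported by CNG channel membrane potential dye signal; 0% = forskolin plus galanin with DMSO and 100% = forskolin alone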
Target sequence (O60755 1-299 limits assumed): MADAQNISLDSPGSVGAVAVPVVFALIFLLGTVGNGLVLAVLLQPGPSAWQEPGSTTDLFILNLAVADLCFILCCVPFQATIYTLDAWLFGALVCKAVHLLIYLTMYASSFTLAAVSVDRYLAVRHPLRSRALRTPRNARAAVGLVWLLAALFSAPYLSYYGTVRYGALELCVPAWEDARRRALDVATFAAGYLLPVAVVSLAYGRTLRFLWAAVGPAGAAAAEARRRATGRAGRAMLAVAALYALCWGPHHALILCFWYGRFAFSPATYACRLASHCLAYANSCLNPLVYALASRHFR
Jurkat NFkB inh: inhibitors of induced NF-kB luciferase reporter, primary screen, TCR NF-kB activation inhibitor project, cell-based, luminescence, uHTS. 0.53% of 330,000 active. AID 435003, 2010. Jurkat, PMA/ionomycin-induced NF-kB luciferase reporter. inhibition, % at 4 µM; in the data active means inhibition above about 50%
Jurkat NFkB conf: PMA/ionomycin-induced NF-kB reporter inhibitors, Jurkat retest, confirmation, T-cell NF-kB inhibitor project, cell-based, luminescence, single concentration; shares compounds with Jurkat NFkB inh; Jurkat NF-kB luciferase, 16 h; inhibition, % at 4 µM; 27% of 2,700 active; AID 435020, 2010;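 active means inhibition reaching about 45% at 4 µM in either replicate, limit read from the data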;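 further: plate controls were PMA/ionomycin stimulated DMSO wells for no effect and unstimulated DMSO wells for full effect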
697 NFkB conf: PMA/ionomycin-induced NF-kB reporter inhibitors, 697 retest, confirmation, B-cell NF-kB inhibitor project, cell-based, luminescence, single concentration. 35% of 2,000 active. 697 B-cell NF-kB luciferase, 16 h. inhibition, % at 4 µM. shares compounds with 697 NFkB inh; in the data active means inhibition mostly above about 28%, no sharp cut-off; inactive means mostly below about 22%
Gli-Sufu confirm: Gli-SUFU pathway antagonists, confirmation, single concentration, luciferase luminescence, Sufu-KO-LIGHT cells | 40% of 2,500 active | inhibition, % at 5 µM | shares compounds with Gli-Sufu antag | Gli luciferase reporter;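 active means mean inhibition at 5 µM reaching about 45%, limit read from the data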;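 further: plate controls were DMSO-treated cells for no effect and wells lacking cells for full effect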
Gli cytotox: cytotoxicity in Sufu-KO-LIGHT cells, confirmation, cytotoxicity control for Gli-SUFU antagonist project, cell-based, ATP luminescence, single concentration; 32% of 2,500 active; cytotoxicity, % at 5 µM; shares compounds with Gli-Sufu antag;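 active means mean cytotoxicity at 5 µM above about 25%, limit read from the data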;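 further: cells exposed to compound overnight for roughly 16 to 18 hours; plate controls were DMSO wells with cells for no effect and medium without cells for full effect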
Wnt3a cs: Wnt3a reporter signal inhibition, confirmation, counter-screen for Gli-SUFU antagonist project, Wnt-LIGHT cells, luminescence, single concentration; Wnt3a-driven luciferase reporter; inhibition, % at 6.25 µM; shares compounds with Gli-Sufu antag; 20% of 2,500 active;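 active means mean inhibition above about 25%, limit read from the data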
NR2E3 ag confirm: NR2E3 agonist confirmation in cells, cell-based, luminescence, CHO-S two-hybrid; shares compounds with NR2E3 ag-2; CHO-S mammalian two-hybrid NR2E3-NCOR, luciferase luminescence; inhibition, % at 3.98 µM; 51% of 2,300 active; AID 624378, 2012;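 active means average inhibition above a cutoff equal to the mean inhibition of all tested compounds plus one SD, cut at about 70% in these data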;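 further: 0% = DMSO in NR2E3 cells and 100% = DMSO in cells lacking NR2E3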
GAL4-VP16 luc: GAL4-VP16 reporter modulators, confirmation, counter-screen for NR2E3 agonist project, cell-based, luminescence, CHO-S, high throughput. shares compounds with NR2E3 ag-2. 29% of 2,300 active. CHO-S GAL4-VP16 luciferase reporter. AID 624379, 2012. inhibition, % at 3.98 µM;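 active means mean inhibition above a cutoff equal to the average over all tested compounds plus one standard deviation, cut at about 70% in these data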;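 further: luciferase from a UAS reporter driven by GAL4-VP16 transactivation; 0% = DMSO with VP16-transfected cells and 100% = DMSO with cells lacking VP16; higher means less reporter light so more repression of VP16 activity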
GalR3 conf: GalR3 antagonist hit confirmation, cell-based, fluorescence, triplicate | AID 652245, 2013 | inhibition, % at 3 µM | 59% of 1,600 active | shares compounds with GalR3 antag | HEK293 GalR3 CNG cAMP biosensor, membrane potential fluorescence; galR3 fused to GalR1 carboxy tail; challenged with forskolin and galanin at EC90;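 active means inhibition above the primary screen's cutoff, the mean inhibition of all screened compounds plus 3 SD, cut at about 13% in these data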;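 further: 0% = forskolin plus galanin and 100% = forskolin alone with DMSO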
HEK-CNG parental: nonspecific cAMP agonists in parental HEK-CNG cells, counter-screen for GalR3 antagonist project, cell-based, fluorescence, high throughput | shares compounds with GalR3 antag | activation, % at 3 µM | HEK293-CNG parental cells, cAMP membrane potential fluorescence; normalised: DMSO wells 0%, forskolin wells 100% | AID 652268, 2013 | 10% of 1,600 active; in the data active means activation above about 1.3%
* hit, by the source's call; nt = no result shown.

SMILES	697 NFkB inh	NR2E3 ag-1	NR2E3 ag-2	Gli-Sufu antag	GalR3 antag	Jurkat NFkB inh	Jurkat NFkB conf	GalR3 conf	HEK-CNG parental	others
CN1CCCC2(CCCN(Cc3nc(Cc4cccc(C(F)(F)F)c4)no3)C2)C1 (stereo not drawn)	-50	0	-3	2	-3	-29	nt	nt	nt
Cc1nc2cc(-c3ccccc3)nn2c(C)c1CCC(=O)NCc1ccco1	46*	4	-2	11	9	2	nt	nt	nt	697 NFkB conf=37*
CC(C)(C)c1ccc(C(=O)O/N=C(\N)c2ccccc2)cc1	0	2	81*	89*	-10	71*	85*	nt	nt	NR2E3 ag confirm=78*;GAL4-VP16 luc=74*
NC(=O)c1c(NC(=O)c2ccccc2F)sc2c1CCCC2	-194	1	-203	-102	-13	-174	-108	nt	nt
CC(=O)c1cnc2nc(SCc3cccc(C)c3)nn2c1C	-38	2	-31	-3	-8	-29	nt	nt	nt
CC1(c2ccc3ccccc3c2)NC(=O)N(CC(=O)NCC(C)(C)N2CCOCC2)C1=O (stereo not drawn)	1	2	1	-2	-3	8	nt	nt	nt
NNc1nc(-c2ccccc2)nc2sc3c(c12)CCCC3	-360	3	-63	-18	-2	-222	-44	nt	nt	697 NFkB conf=-321
CCCCNc1cc(C)nc(NCc2ccccc2)n1	-37	-2	83*	-32	nt	70*	21	nt	nt	NR2E3 ag confirm=94*;GAL4-VP16 luc=84*
CCOc1ccc(-c2ccc(SCC)nn2)cc1	-237	-2	-117	-118	nt	-224	-88	-5	0
